26 compounds from paper PMC10807744 (Journal of agricultural and food chemistry, 2023) can be followed below.

Each structure is given as a SMILES string.

In the first assay the test system is mAb-19F2. Kind of assay: ic-ELISA. The following applies: mAb-19F2, relative to buprofezin = 100%. It is filed as binding, BALB/c mice. In general terms: An ELISA detects its analyte on a solid surface through an enzyme-linked reagent.
In turn, `CCCOC1CC(C)C([N+](=O)[O-])=C2N(Cc3ccc(Cl)nc3)CCN21` (centres unmarked) [Paichongding(IPP)] gave a Cross-reactivity of less than 0.18%.

In turn, `Cc1cc(C)cc(C(=O)N(NC(=O)c2ccc3c(c2C)CCCO3)C(C)(C)C)c1` [Chromafenozide] had a Cross-reactivity of less than 0.18%.

Compound `FC(F)(F)c1ccc(OCCCOc2c(Cl)cc(OCC=C(Cl)Cl)cc2Cl)nc1` [Pyrldalyl] had a Cross-reactivity of less than 0.18%.

In turn, `O=C(NC(=O)c1ccccc1Cl)Nc1ccc(OC(F)(F)F)cc1` [Triflumuron] displayed a Cross-reactivity of less than 0.18%.

As to `N#CCNC(=O)c1cnccc1C(F)(F)F` [Flonicamid], the Cross-reactivity was less than 0.18%.

`CC(c1ccc(C(F)(F)F)nc1)S(C)(=O)=NC#N` (centres unmarked) [Sulfoxaflor] registered a Cross-reactivity of less than 0.18%.

As to `N#CN=C1SCCN1Cc1ccc(Cl)nc1` [(E)-Thiacloprid], the Cross-reactivity is reported as less than 0.18%.

With `CN/C(=N/CC1CCOC1)N[N+](=O)[O-]` (centres unmarked) [Dinotefuran], the Cross-reactivity is recorded as less than 0.18%.

As for `CC(C)(C)N(NC(=O)c1ccccc1)C(=O)c1ccccc1` [1,2-dibenzoyl-1-(t-butyl)hydrazine], the Cross-reactivity is recorded as less than 0.18%.

On to `O=C(NC(=O)c1c(F)cccc1F)Nc1ccc(Cl)cc1` [Diflubenzuron], for which the Cross-reactivity is given as less than 0.18%.

On to `CN1COCN(Cc2cnc(Cl)s2)/C1=N\[N+](=O)[O-]` [Thiamethoxam], for which the Cross-reactivity was less than 0.18%.

`CCOC(=O)NCCOc1ccc(Oc2ccccc2)cc1` [Fenoxycarb] returned a Cross-reactivity of less than 0.18%.

`O=C1C=C(N(Cc2ccc(Cl)nc2)CC(F)F)CO1` [Flupyradifurone] had a Cross-reactivity of less than 0.18%.

Regarding `O=[N+]([O-])/N=C1\NCCN1Cc1cnc(Cl)s1` [Imidaclothiz], the Cross-reactivity is on record as less than 0.18%.

Regarding `CCN(Cc1ccc(Cl)nc1)/C(=C/[N+](=O)[O-])NC` [Nitenpyram], the Cross-reactivity is recorded as less than 0.18%.

The compound `O=C(NC(=O)c1c(F)cccc1F)Nc1cc(Cl)c(Oc2ncc(C(F)(F)F)cc2Cl)c(Cl)c1` [Chlorfluazuron] yielded a Cross-reactivity of less than 0.18%.

In the case of `CC(COc1ccc(Oc2ccccc2)cc1)Oc1ccccn1` (centres unmarked) [Pyriproxyfen], the Cross-reactivity is less than 0.18%.

Turning to `CC(C)N1C(=O)N(c2ccccc2)CS/C1=N\C(C)(C)C` [Buprofezin], the Cross-reactivity was found to be 100%.

For `O=C(NC(=O)c1ccccc1Cl)Nc1ccc(Cl)cc1` [Chlorbenzuron], the Cross-reactivity was less than 0.18%.

The compound `O=C(NC(=O)c1c(F)cccc1F)Nc1cc(Cl)c(OC(F)(F)C(F)F)c(Cl)c1` [Hexaflumuron] displayed a Cross-reactivity of less than 0.18%.

Consider `CCCC/C=N/N(Cc1ccc(Cl)nc1)/C(N)=N/[N+](=O)[O-]` [Guadipyr], for which the Cross-reactivity is less than 0.18%.

`O=C(NC(=O)c1c(F)cccc1F)Nc1cc(Cl)c(OC(F)(F)C(F)C(F)(F)F)cc1Cl` (centres unmarked) [Lufenuron]: the Cross-reactivity was less than 0.18%.

Regarding `CCc1ccc(C(=O)NN(C(=O)c2cc(C)cc(C)c2)C(C)(C)C)cc1` [Tebufenozide], the Cross-reactivity was less than 0.18%.

`Nc1nc(N)nc(NC2CC2)n1` [Cyromazine] came in with a Cross-reactivity of less than 0.18%.

Consider `CN/C(=N\[N+](=O)[O-])NCc1cnc(Cl)s1` [Clothianidin], for which the Cross-reactivity is given as less than 0.18%.

The compound `C/C(=N\C#N)N(C)Cc1ccc(Cl)nc1` [Acetamiprid] displayed a Cross-reactivity of less than 0.18%.

A further assay has as its system mAb-19F2. Briefly: colloidal gold immunochromatographic assay. The assay is classed as binding, BALB/c mice. The following applies: GICA; abstract. The method, boiled down: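 Colloidal gold strips were striped with […]. Tea was soaked 30 min in 50 mL boiling water, adjusted to pH 6-7, and 100 µL applied. Spikes were 2.5, 5 and 10 mg/kg. LOD was read by eye as test-line disappearance, and LOQ as IC20.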
`CC(C)N1C(=O)N(c2ccccc2)CS/C1=N\C(C)(C)C` [Buprofezin]: the “limit of quantitation (LOQ, IC20)” value is 0.0168 µg/mL.

The assay is the same for the next values; noted with them: T/C values, buprofezin standard in 0.01 M PBS.
With `CC(C)N1C(=O)N(c2ccccc2)CS/C1=N\C(C)(C)C` [Buprofezin], the “IC50 of the test strip” value turned out to be 0.2312 µg/mL.

Still in this assay, the particulars now being: complete disappearance of test line visible to the naked eye.
As for `CC(C)N1C(=O)N(c2ccccc2)CS/C1=N\C(C)(C)C` [Buprofezin], the “detection limit (LOD)” value was 500 ng/mL.
